DENV2 CPE rescue: inhibitors of DENV2 cytopathic effect; CPE inhibition, % at 9.99 µM; DENV2-infected cells, cytopathic effect rescue, plate reader; hit rate 1.7% among 350,000; in the data active = CPE inhibition above about 20%, passing the limit was not always enough; inconclusive = no clear call, values can overlap the other calls; tested in BHK-21 cells
Statin myotox sup: suppression of simvastatin myotoxicity; hit rate 0.78% among 330,000; rescue of ATP level, % at 7.49 µM; C2C12 myotubes + simvastatin, ATP luminescence, 48 h; scaled: DMSO 0, geranylgeraniol control 100;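 active = mean ATP rescue above about 67%, or every replicate alone reaching that limit, limit read from the data, passing the limit was not always enough; inconclusive = no clear call, values can overlap the other calls; inactive = mean under the limit and some replicate under it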;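 note: myotubes were challenged with 10 µM simvastatin during compound exposure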
FGF22 binding: binders of recombinant human FGF22 by thermal shift; Q9HCT0; SYPRO orange fluorescence; percent of sucrose octasulfate shift, DMSO zero; activity (Tm shift, normalised), % at 9.99 µM; hit rate 1.5% among 340,000;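 active = mean Tm shift, scaled 0 neutral to 100 positive control, at about 1.3% or above, every replicate too, limit read from the data; inconclusive = no clear call, values can overlap the other calls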
Target sequence (Q9HCT0 whole entry, looked up): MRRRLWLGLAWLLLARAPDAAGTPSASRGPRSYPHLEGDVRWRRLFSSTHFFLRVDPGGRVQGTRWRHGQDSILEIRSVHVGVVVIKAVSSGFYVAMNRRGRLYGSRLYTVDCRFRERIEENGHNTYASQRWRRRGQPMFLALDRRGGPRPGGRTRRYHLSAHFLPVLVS
PglD inh: inhibitors of Campylobacter jejuni PglD acetyltransferase; purified PglD enzyme, DTNB colorimetric CoA detection; AID 602405; hit rate 0.098% among 360,000; inhibition, % at 12.5 µM; in the data active = inhibition above about 16%, passing the limit was not always enough; inconclusive = no clear call, values can overlap the other calls
XiGFP reactiv: reactivates the inactive X chromosome in mouse fibroblasts; XiGFP mouse fibroblasts, % GFP-positive cells imaging, 3 d; cells co-treated with 5-aza-dC sensitizer; scaled so ellipticine positive control = 100%; activation, % at 7.58 µM; hit rate 0.055% among 360,000; AID 743238;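 active = mean normalized replicate activation at least 10% and every replicate at or above 10%; inconclusive = only one of the two criteria met; inactive = mean below 10% and not all replicates reach 10%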
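assay system = SV40-immortalized XiGFP fibroblast cells, line 68-5-11 | buffer or medium = DMEM plus 5-aza-dC sensitizer | doses = single-point pinned compound dosing | times = 3-day compound exposure, then 15 min fixation at room temperature | benchmarks = positive control ellipticine, 6 µM final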
E-sel inducer: induces E-selectin expression in human endothelial cells | P16581 | HUVEC E-selectin immunofluorescence imaging; normalized: neutral wells 0, TNF-alpha wells 100 | activation, % at 7.58 µM | hit rate 0.37% among 260,000 | AID 686992;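 active = mean E-selectin-positive cell signal at least 10% of the positive control, reached in at least 60% of replicates, without over 20% cell loss; inconclusive = no rule given, readout overlaps actives, possibly toxicity-flagged; inactive = the rest, including those meeting only one limit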
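Read-out: % PE-positive cells | Test system: HUVEC | Doses: One compound dose added by pin transfer | Buffer or medium: EGM-2 over gelatin coat | Signal: Immunofluorescence imaging | Benchmarks: TNF-alpha, DMSO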
Large screens that a line does not name were inactive; ! = repeats disagree. A selection: hits, their analogues and other compounds. The true share with any hit is near 3.3%.

COc1ccccc1CNC(=O)C[C@@H]1CC[C@H]2[C@H](COc3ccc(NC(=O)Nc4ccc(F)c(F)c4)cc3C(=O)N2C)O1	none
COc1ccc(C(=O)NC(=S)N(C)C2CCCCC2)cc1Br	DENV2 CPE rescue 59.3
O=C(CCc1ccccc1)NNC(=O)Nc1ccccc1	FGF22 binding 43 (no result: Statin myotox sup, PglD inh, E-sel inducer)
C[C@@H]1CN([C@H](C)CO)C(=O)c2cc(NS(=O)(=O)c3cn(C)cn3)ccc2O[C@@H](C)CCCCO[C@@H]1CN(C)Cc1ccncc1	none (no result: Statin myotox sup)
O=C(O)Cn1c2ccccc2c2ccccc21	none (no result: Statin myotox sup, PglD inh)
Cc1ccc(NC2CCCN(C(=O)c3ccoc3C)C2)cc1C (configuration not stated)	DENV2 CPE rescue 28
CN(C)CCCNC(=O)C[C@@H]1CC[C@@H]2[C@H](COC[C@H](O)CN2S(=O)(=O)c2ccc(Cl)cc2)O1	none
Nc1ccc(NC(=O)Nc2ccc(N)cc2)cc1	none
O=C(Cn1cc(COc2c(F)c(F)c(Br)c(F)c2F)nn1)c1ccc(O)cc1	FGF22 binding 1.8
C[C@H](CO)N1C[C@H](C)[C@@H](CN(C)Cc2ccccc2)Oc2c(cccc2N(C)C)C1=O	none (no result: E-sel inducer)
CC(C)CCNC(=O)C(=O)NC1CCCC1	FGF22 binding 44 (no result: PglD inh, E-sel inducer)
CC(C)N(Cc1ccccc1)C(=O)COC(=O)c1cnc(Cl)c(Cl)c1	DENV2 CPE rescue 67
CN(C)C(=O)c1ccc(-c2ccc3c(c2)[C@H]2[C@H](CCN2C(=O)c2ccccn2)[C@H](CO)N3)cc1	DENV2 CPE rescue 26
CCCCNC(=O)CN1C(=O)NC(CCc2ccccc2)C1=O (configuration not stated)	FGF22 binding 43 (no result: Statin myotox sup, PglD inh)
CC(=O)Nc1ccc(-c2ccnc3c2CC(C(=O)Nc2ccccc2)O3)cc1 (configuration not stated)	DENV2 CPE rescue 56
O=C(/C=C/c1cccc([N+](=O)[O-])c1)Nc1cccc(NC(=O)c2cccs2)c1	FGF22 binding 1.7 (no result: E-sel inducer)
CC(=O)n1cc([C@@H]2C=C(C(=O)O)O[C@H](OCc3ccc(CO)cc3)C2)c2ccccc21	DENV2 CPE rescue 28!
C[C@@H]1CCCCO[C@@H](CN(C)CC2CCCCC2)[C@@H](C)CN([C@@H](C)CO)C(=O)c2cc(NS(=O)(=O)c3cn(C)cn3)ccc2O1	none
O=C(NCc1cccnc1)C(=O)NCC(c1ccco1)N1CCN(c2ccccc2)CC1 (configuration not stated)	DENV2 CPE rescue 21 (no result: FGF22 binding, E-sel inducer)
O=C(C1=C[C@@H](C2CCCCC2)C[C@@H](OCc2ccc(CO)cc2)O1)N1CCOCC1	none
C=CCOn1c(-n2nc(C)cc2C)nc2ccccc2c1=O	none
C[C@@H]1CN([C@H](C)CO)C(=O)c2cc(NC(=O)CCCCCC(=O)Nc3ccccc3N)ccc2O[C@H]1CN(C)C(=O)Nc1ccc2c(c1)OCO2	E-sel inducer 28 (no result: Statin myotox sup, PglD inh)
COc1ccc2oc(C(=O)NCC3CCCO3)c(C)c2c1 (configuration not stated)	none (no result: E-sel inducer)
COc1cccc(CC(=O)OCC(=O)Nc2nnc(-c3ccccc3)o2)c1	DENV2 CPE rescue 103 (no result: FGF22 binding)
CC(=O)c1ccc(-c2cc([C@H]3[C@H]4C=CC[C@@H](C)[C@@H]4C(=O)N3Cc3ccccc3)ccc2F)cc1	Statin myotox sup 160 (no result: E-sel inducer)
CO[C@@H]1CN(C)C(=O)c2cc(NC(=O)Nc3cccc(F)c3)ccc2OC[C@@H](C)N(C)C[C@H]1C	none
Cc1ccc(-c2nc3ccc([N+](=O)[O-])cc3[nH]2)cc1	FGF22 binding 1.5 (no result: Statin myotox sup, PglD inh)
CC(C)COC(=O)N(C)C[C@@H]1OCc2ccccc2-c2c(n(C)c3ccccc23)C(=O)N([C@@H](C)CO)C[C@@H]1C	none
CCNC(=O)/C=C/c1ccccc1[N+](=O)[O-]	E-sel inducer 31 (no result: PglD inh)
C[C@@H]1CCCCO[C@H](CN(C)S(=O)(=O)c2ccc(Cl)cc2)[C@H](C)CN([C@@H](C)CO)C(=O)c2cc(NS(C)(=O)=O)ccc2O1	Statin myotox sup 163.0
COc1ccc(Nc2c(C)cccc2C)cc1	none (no result: DENV2 CPE rescue, FGF22 binding, XiGFP reactiv, E-sel inducer)
CN(C)C(=O)C[C@@H]1CC[C@@H]2[C@H](COC[C@H](O)CN2C(=O)c2ccncc2)O1	none
COc1ccc(C(N)=O)cc1N	Statin myotox sup 129.8 (no result: DENV2 CPE rescue, FGF22 binding, XiGFP reactiv, E-sel inducer)
COc1ccc(S(=O)(=O)N2CCCCCC2)cc1C(=O)N(C)Cc1ccc(F)cc1	none (no result: PglD inh)
CCCNC(=O)Nc1ccc2c(c1)C(=O)N(C)C[C@H](OC)[C@@H](C)CN(Cc1ccc(-c3ccccn3)cc1)[C@H](C)CO2	none
COc1cc(C(=O)Nc2cccc3ncccc23)cc(OC)c1OC	Statin myotox sup 92.3 (no result: DENV2 CPE rescue, FGF22 binding, XiGFP reactiv, E-sel inducer)
Cc1ccc(NC(=O)COC(=O)Cn2cnc3c2c(=O)n(C)c(=O)n3C)cc1Cl	none
O=S(=O)(c1ccc(F)cc1)N1CCN(CC(O)COCc2ccccc2)CC1 (configuration not stated)	none (no result: E-sel inducer)
O=C1CN(C(=O)COC(=O)/C=C/c2ccc(S(=O)(=O)N3CCOCC3)cc2)c2ccccc2N1	none (no result: Statin myotox sup, PglD inh)
CC(=O)N1[C@@H]2Cn3c(cccc3=O)[C@H]1[C@@H](C(=O)N[C@H](C)c1ccccc1)[C@@H]2CO	none (no result: Statin myotox sup, FGF22 binding, PglD inh)
O=C(NC1CCC1)[C@@H]1[C@@H](CO)[C@@H]2Cn3c(ccc(-c4ccncc4)c3=O)[C@H]1N2Cc1cocn1	none
Cc1ccccc1OCc1nnc(SCc2cc(=O)[nH]c3ccccc23)n1-c1ccccc1	DENV2 CPE rescue inconclusive (no result: E-sel inducer)
COc1ccc(NC(=O)N2CCCCN3[C@H](CO)[C@@H](c4ccc(-c5ccccc5C)cc4)[C@@H]3C2)cc1	none (no result: Statin myotox sup)
CC(C)Oc1ccccc1OC1(C)CCN(Cc2ccc(OC(F)(F)F)cc2)C1 (configuration not stated)	DENV2 CPE rescue 42
O=C(C[C@H]1C=C[C@H](NC(=O)Nc2ccc3c(c2)OCO3)[C@@H](CO)O1)NCc1ccc(Cl)cc1	DENV2 CPE rescue inconclusive
CCS(=O)(=O)N[C@H]1C=C[C@@H](CC(=O)N2CCCCC2)O[C@H]1CO	none (no result: XiGFP reactiv, E-sel inducer)
CNC[C@H]1OCCCC[C@H](C)Oc2ccc(NS(=O)(=O)c3ccccc3)cc2C(=O)N([C@H](C)CO)C[C@@H]1C	none (no result: DENV2 CPE rescue, FGF22 binding, PglD inh)
Cc1ccc(S(=O)(=O)N(C)C[C@@H]2Oc3ccc(NC(=O)Cc4ccccc4)cc3CC(=O)N([C@@H](C)CO)C[C@@H]2C)cc1	none
COc1ccc2c3c([nH]c2c1)[C@@H](CO)NCC31CCN(C(=O)C2CCCC2)CC1	DENV2 CPE rescue 78 (no result: Statin myotox sup, PglD inh)
